# Assay results taken from ChEMBL document CHEMBL2202989, “New adamantane phenylalkylamines with σ-receptor binding affinity and anticancer activity, associated with putative antagonism of neuropathic pain” (J Med Chem, 2012).
# The source made the active and inactive calls. The calls are words filed in the database; no cut-off is given here.
# Experiments:
# PC-3 [1] = test: Antitumor activity against human PC3 cells xenografted in SCID mouse assessed as axillary metastasis at 55 mg/kg, ip administered 5 consecutive days in a week for two cycles measured after 2 cycles relative to control; assay type: functional; settings: route intraperitoneal
# In short: (§1)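 PC3 xenografts were grown in SCID mice (10^6 cells per inoculum), 14 mice (28 tumors) per group, dosed ip from about 100 mm3. The test agent was given in 5% Tween 80; paclitaxel was given in Cremophor diluted in saline, with a vehicle of 1:1 ethanol/Cremophor diluted 1:3 in saline. Volume and %ΔT/ΔC were derived from caliper readings twice weekly. Occurrence of primary tumors and of axillary and bone metastases was scored (n = 7). Two-tailed t test.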
# PC-3 [2] = test: Induction of apoptosis in human PC3 cells assessed as healthy cells at 50 uM using annexin V/7-AAD by FACS analysis (reference value: 91 %); assay type: functional
# PC-3 [3] = test: Cell cycle arrest in human PC3 cells assessed as accumulation at sub G1 phase at 5 uM after 24 hrs using propidium iodide staining by FACS analysis (reference value: 4 %); assay type: functional
# IGROV-1 [4] = test: Cell cycle arrest in human IGROV1 cells assessed as accumulation at G2 phase at 5 uM after 24 hrs using propidium iodide staining by FACS analysis (reference value: 19 %); assay type: functional
# Mus musculus = test: Analgesic activity in CD1 mouse neuropathic pain model assessed as reduction in paw licking time at 50 mg/kg, po administered 1 hr prior to formalin challenge in presence of paclitaxel; assay type: functional, organism-based; set-up: dose 50 mg/kg
# In short: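 CD1 male mice (34−40 g), free access to food and water, were given paclitaxel 6 mg/kg ip once in saline on day 0. On day 14 the test compound was given orally 1 h before formalin was injected into the hind paw. Time spent licking and biting the injected paw and leg was recorded at 0−5 and 35−40 min after formalin.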
# IGROV-1 [5] = test: Induction of apoptosis in human IGROV1 cells assessed as late apoptosis at 0.5 uM using annexin V/7-AAD by FACS analysis (reference value: 5 %); assay type: functional
# IGROV-1 [6] = test: Cell cycle arrest in human IGROV1 cells assessed as accumulation at sub G1 phase at 15 uM after 24 hrs using propidium iodide staining by FACS analysis (reference value: 4 %); assay type: functional
# PC-3 [7] = test: Cell cycle arrest in human PC3 cells assessed as accumulation at G2 phase at 0.5 uM after 24 hrs using propidium iodide staining by FACS analysis (reference value: 12 %); assay type: functional
# PC-3 [8] = test: Cell cycle arrest in human PC3 cells assessed as accumulation at S phase at 5 uM after 24 hrs using propidium iodide staining by FACS analysis (reference value: 42 %); assay type: functional
# PC-3 [9] = test: Induction of apoptosis in human PC3 cells assessed as early apoptosis at 50 uM using annexin V/7-AAD by FACS analysis (reference value: 5 %); assay type: functional
# In short: (§2)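 Cells plated 24 h before treatment, then exposed 24 h to 0.5, 5, 15 or 50 μM compound (final DMSO 0.5%); vehicle controls included. Cells scraped and stained with annexin V-FITC and 7-AAD for 15 min on ice in the dark. Flow cytometry with 488 nm excitation, 10,000 gated cells. Early apoptosis was annexin V+/7-AAD−, late was annexin V+/7-AAD+.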
# BXPC-3 [10] = test: Induction of apoptosis in human BxPC3 cells assessed as cleaved caspase3 containing cells at 0.5 uM by antibody-based FACS analysis (reference value: 8.2 %); assay type: functional
# BXPC-3 [11] = test: Induction of apoptosis in human BxPC3 cells assessed as cleaved caspase3 containing cells at 5 uM by antibody-based FACS analysis (reference value: 8.2 %); assay type: functional
# PC-3 [12] = test: Cell cycle arrest in human PC3 cells assessed as accumulation at G2 phase at 50 uM after 24 hrs using propidium iodide staining by FACS analysis (reference value: 12 %); assay type: functional
# BXPC-3 [13] = test: Induction of apoptosis in human BxPC3 cells assessed as late apoptosis at 50 uM using annexin V/7-AAD by FACS analysis (reference value: 9 %); assay type: functional; in short: as §2
# IGROV-1 [14] = test: Induction of apoptosis in human IGROV1 cells assessed as early apoptosis at 5 uM using annexin V/7-AAD by FACS analysis (reference value: 9 %); assay type: functional
# BXPC-3 [15] = test: Cell cycle arrest in human BxPC3 cells assessed as accumulation at S phase at 50 uM after 24 hrs using propidium iodide staining by FACS analysis (reference value: 33 %); assay type: functional
# In short: (§3)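 Cells were plated 24 h before treatment and exposed for 24 h at final 0.5, 5, 15 and 50 μM in 0.5% DMSO, against vehicle-treated controls. Cells were then trypsinised and fixed in cold ethanol for 3 h at 4 °C. They were stained in a mix of RNase (200 μg/mL) and PI (1 mg/mL) for 45 min at room temperature in the dark. Flow cytometry used 488 nm excitation and 10 000 gated cells. Phase percentages were assigned from DNA content.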
# IGROV-1 [16] = test: Cell cycle arrest in human IGROV1 cells assessed as accumulation at >G2/M phase at 15 uM after 24 hrs using propidium iodide staining by FACS analysis (reference value: 21 %); assay type: functional; in short: as §3
# IGROV-1 [17] = test: Induction of apoptosis in human IGROV1 cells assessed as total apoptotic death at 15 uM using annexin V/7-AAD by FACS analysis (reference value: 13 %); assay type: functional; in short: as §2
# IGROV-1 [18] = test: Cell cycle arrest in human IGROV1 cells assessed as accumulation at S phase at 50 uM after 24 hrs using propidium iodide staining by FACS analysis (reference value: 29 %); assay type: functional
# PC-3 [19] = test: Cell cycle arrest in human PC3 cells assessed as accumulation at S phase at 0.5 uM after 24 hrs using propidium iodide staining by FACS analysis (reference value: 42 %); assay type: functional
# BXPC-3 [20] = test: Cell cycle arrest in human BxPC3 cells assessed as accumulation at G1 phase at 0.5 uM after 24 hrs using propidium iodide staining by FACS analysis (reference value: 41 %); assay type: functional; in short: as §3
# PC-3 [21] = test: Antitumor activity against human PC3 cells xenografted in SCID mouse assessed as bone metastasis at 55 mg/kg, ip administered 5 consecutive days in a week for two cycles measured after 2 cycles relative to control; assay type: functional; settings: route intraperitoneal; in short: as §1
# DU-145 = test: Antitumor activity against human DU145 cells xenografted in SCID mouse assessed as tumor growth inhibition at 55 mg/kg, ip administered 5 consecutive days in a week for two cycles measured after 2 cycles relative to control; assay type: functional; settings: DU-145, ip, route intraperitoneal, read-out: TGI
# In short: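 DU145 xenografts were grown in SCID mice from 10^6-cell inocula, with at least 30 animals in total. Treatment started ip at a mean tumor volume of about 100 mm3. The test agent was given in 5% Tween 80; paclitaxel was dissolved in Cremophor and diluted in saline. Caliper volumes were taken twice weekly and %ΔT/ΔC calculated; two-tailed t test.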
# BXPC-3 [22] = test: Cell cycle arrest in human BxPC3 cells assessed as accumulation at >G2/M phase at 15 uM after 24 hrs using propidium iodide staining by FACS analysis (reference value: 6 %); assay type: functional; in short: as §3
# IGROV-1 [23] = test: Induction of apoptosis in human IGROV1 cells assessed as late apoptosis at 15 uM using annexin V/7-AAD by FACS analysis (reference value: 5 %); assay type: functional
# IGROV-1 [24] = test: Cell cycle arrest in human IGROV1 cells assessed as accumulation at >G2/M phase at 5 uM after 24 hrs using propidium iodide staining by FACS analysis (reference value: 21 %); assay type: functional; in short: as §3
structure (smiles),measurement,setting,value
CN1CCN(CCCc2ccc(C(c3ccccc3)C34CC5CC(CC(C5)C3)C4)cc2)CC1 (stereo unspecified),Activity,PC-3 [1],0%
same,Activity,PC-3 [2],43%
same,Activity,PC-3 [3],11%
same,Activity,IGROV-1 [4],21%
same,Activity,Mus musculus,Active
same,Activity,IGROV-1 [5],3%
same,Activity,IGROV-1 [6],12%
same,Activity,PC-3 [7],15%
same,Activity,PC-3 [8],36%
same,Activity,PC-3 [9],15%
same,Activity,BXPC-3 [10],4%
same,Activity,BXPC-3 [11],4%
same,Activity,PC-3 [12],11%
same,Activity,BXPC-3 [13],44%
same,Activity,IGROV-1 [14],10%
same,Activity,BXPC-3 [15],33%
same,Activity,IGROV-1 [16],17%
same,Activity,IGROV-1 [17],57%
same,Activity,IGROV-1 [18],28%
same,Activity,PC-3 [19],38%
same,Activity,BXPC-3 [20],41%
same,Activity,PC-3 [21],43%
same,inhibition in vivo at 55 mg/kg,DU-145,71.4%
same,Activity,BXPC-3 [22],5%
same,Activity,IGROV-1 [23],20%
same,Activity,IGROV-1 [24],20%
